High-throughput results: PubChem, The Scripps Research Institute Molecular Screening Center
CHRM5 PAM – potentiates acetylcholine response at human M5 receptor; 360,000 compounds, 0.3% hits; CHO-K1 hM5, Fluo-8 calcium, ACh EC20 PAM; 0% = ACh EC20, 100% = ACh EC100; activation, % at 3 µM;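 active means activation above the run cutoff, the mean activation of all test compounds plus 3 SD, cut at about 18% in these data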
Target sequence (P08912 whole entry, looked up): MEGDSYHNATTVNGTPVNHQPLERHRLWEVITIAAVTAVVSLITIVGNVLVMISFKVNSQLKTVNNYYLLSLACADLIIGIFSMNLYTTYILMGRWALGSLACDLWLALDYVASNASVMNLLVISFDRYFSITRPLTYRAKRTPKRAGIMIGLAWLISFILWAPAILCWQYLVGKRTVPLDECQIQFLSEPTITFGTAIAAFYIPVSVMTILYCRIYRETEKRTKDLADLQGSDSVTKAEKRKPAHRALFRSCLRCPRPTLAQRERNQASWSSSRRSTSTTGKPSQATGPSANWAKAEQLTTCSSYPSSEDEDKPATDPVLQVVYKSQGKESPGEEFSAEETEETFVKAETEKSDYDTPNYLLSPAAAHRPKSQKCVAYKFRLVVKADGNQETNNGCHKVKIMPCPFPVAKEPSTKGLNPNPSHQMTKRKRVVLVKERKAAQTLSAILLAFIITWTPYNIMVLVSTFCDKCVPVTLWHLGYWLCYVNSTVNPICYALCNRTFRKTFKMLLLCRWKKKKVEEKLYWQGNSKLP
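Assay system: CHO-K1 hM5 cells / Incubation: Fluo-8 loading 80 min at 37 °C plus 30 min room temperature / Technique: Fluo-8 calcium dye fluorescence, kinetic read / Repeats: single replicate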
M4 ag – agonists of human muscarinic M4 receptor (CHRM4); activation, % at 3 µM; P08173; 360,000 compounds, 0.14% hits; CHO-K1 hM4/Gqi5, Fluo-8 calcium fluorescence; vehicle 0%, full acetylcholine response 100%;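 active means activation above the run mean over all test wells plus 3 SD, cut at about 32% in these data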;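 further: peak over basal fluorescence ratio per well then scaled between controls; 0% = DMSO wells and 100% = acetylcholine at EC100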
CHRM4 PAM – potentiates acetylcholine response at human M4 receptor; activation, % at 3 µM; 360,000 compounds, 0.4% hits; CHO-K1 hM4/Gqi5, Fluo-8 calcium fluorescence, ACh EC20; 0% = ACh EC20, 100% = maximal ACh; P08173; AID 624126;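 active means activation above its plate's cutoff, the mean activation of sample wells plus 3 SD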
CHRM5 antagonist – CHRM5 antagonism in calcium assay. CHO-hM5 cells, Fluo-8 calcium fluorescence, ACh EC80. 360,000 compounds, 0.59% hits. AID 624040. inhibition, % at 3 µM. P08912;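 active means inhibition above a per-plate cutoff, the mean of that plate's test compounds plus 3 SD, cut at about 27% in these data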;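 further: 0% = acetylcholine EC80 with DMSO and 100% = DMSO without agonist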
M4 antag – CHRM4 antagonism in calcium assay; P08173; CHO-hM4 cells, ACh EC80, Fluo-8 calcium fluorescence; inhibition, % at 3 µM; 360,000 compounds, 0.73% hits; AID 624125;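 active means inhibition above its plate's cutoff, the mean inhibition of sample wells plus 3 SD, cut at about 27% in these data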;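 further: 0% = acetylcholine EC80 with DMSO and 100% = DMSO without agonist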
M5 ag – CHRM5 agonism in calcium assay. activation, % at 3 µM. CHO-K1 hM5 cells, Fluo-8 calcium fluorescence; 0% DMSO wells, 100% maximal acetylcholine response. P08912. 360,000 compounds, 0.19% hits. AID 624037;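 active means activation above the run's mean over test compounds plus 3 SD, cut at about 23% in these data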;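 further: signal is peak over basal fluorescence ratio across the kinetic read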
* hit, by the source's call. Hits are enriched below; roughly 1.9% of the tested compounds scored in any of these assays.

Results for C#CCN(C)CC/C=C1\c2ccccc2CSc2ccccc21 ?
CHRM5 PAM: -41; M4 ag: -2; CHRM4 PAM: -15; CHRM5 antagonist: 37*; M4 antag: 32*; M5 ag: -15

Results for O=S(=O)(Cc1ccccc1)N1CCN(C/C=C/c2ccccc2)CC1 ?
CHRM5 PAM: -3; M4 ag: 1; CHRM4 PAM: -6; CHRM5 antagonist: 5; M4 antag: 9; M5 ag: -5

Results for Cc1ccc(OCCN2CCN(c3ncnc4sc(C)c(C)c34)CC2)cc1 ?
CHRM5 PAM: -14; M4 ag: 8; CHRM4 PAM: -3; CHRM5 antagonist: 32*; M4 antag: 21; M5 ag: 4

What do the screens show for `C=CCNc1nc(NCCOc2ccccc2Cl)c2sc(-c3ccccc3)cc2n1`?
CHRM5 PAM: -2; M4 ag: 0; CHRM4 PAM: -3; CHRM5 antagonist: -3; M4 antag: -9; M5 ag: -2

Results for O=C(CSc1nnc(Cc2ccccc2)o1)N1CCc2ccccc21 ?
CHRM5 PAM: 0; M4 ag: 1; CHRM4 PAM: 11; CHRM5 antagonist: -2; M4 antag: -9; M5 ag: -5

What do the screens show for `CCCCN1CCc2c(c3ccccc3n2Cc2ccccc2)C1`?
CHRM5 PAM: -15; M4 ag: 2; CHRM4 PAM: -9; CHRM5 antagonist: 4; M4 antag: -12; M5 ag: -5

Results for S=C(Nc1ccc(Cl)cc1)NC1CCCCC1 ?
CHRM5 PAM: -11; M4 ag: 8; CHRM4 PAM: -25; CHRM5 antagonist: 7; M4 antag: 1; M5 ag: 1

Results for CCOc1ccc2ccccc2c1C(=O)NCC(c1ccc(N(C)C)cc1)N(C)C (stereo unspecified) ?
CHRM5 PAM: -2; M4 ag: 3; CHRM4 PAM: 0; CHRM5 antagonist: -3; M4 antag: 7; M5 ag: -4

What do the screens show for `O=C1/C(=C\c2ccc(C(F)(F)F)cc2)CSc2sccc21`?
CHRM5 PAM: 1; M4 ag: -1; CHRM4 PAM: 6; CHRM5 antagonist: 0; M4 antag: -12; M5 ag: -3

How did CC(=O)Nc1ccc(NCCc2ccco2)cc1 do in these assays?
CHRM5 PAM: 12; M4 ag: 0; CHRM4 PAM: -1; CHRM5 antagonist: -12; M4 antag: -5; M5 ag: 2

What do the screens show for `CCOc1cc2[nH]c(=S)n(CCCCC(=O)NCc3ccco3)c(=O)c2cc1OCC`?
CHRM5 PAM: 5; M4 ag: 0; CHRM4 PAM: 32*; CHRM5 antagonist: -15; M4 antag: 3; M5 ag: 4

Results for O=C(NN=Cc1c(O)ccc2ccccc12)c1ccc2c(c1)OCO2 ?
CHRM5 PAM: 10; M4 ag: 3; CHRM4 PAM: 23*; CHRM5 antagonist: -4; M4 antag: -8; M5 ag: 5

What do the screens show for `O=C(NCc1cccc(Cl)c1)c1cc(COc2ccc3ncccc3c2)on1`?
CHRM5 PAM: -23; M4 ag: 17; CHRM4 PAM: -8; CHRM5 antagonist: 22; M4 antag: 11; M5 ag: 4

How did CCn1nc(C(=O)N2CCN(Cc3nc4ccccc4s3)CC2)c2ccccc2c1=O do in these assays?
CHRM5 PAM: -36; M4 ag: 22; CHRM4 PAM: -14; CHRM5 antagonist: 20; M4 antag: 35*; M5 ag: 7

What do the screens show for `Cc1ccccc1C(=O)NC1CCN(Cc2nnnn2C(C)(C)C)CC1`?
CHRM5 PAM: 6; M4 ag: 0; CHRM4 PAM: -1; CHRM5 antagonist: -3; M4 antag: 3; M5 ag: 2

How did O=C(Nc1nnc(-c2ccccc2Cl)o1)c1nc2ccccc2s1 do in these assays?
CHRM5 PAM: -17; M4 ag: 111*; CHRM4 PAM: -9; CHRM5 antagonist: 7; M4 antag: -6; M5 ag: 65*

How did CCN(CC)c1ccc(/C=C2\SC(=O)N(C(C)C)C2=O)o1 do in these assays?
CHRM5 PAM: -2; M4 ag: 4; CHRM4 PAM: -3; CHRM5 antagonist: 17; M4 antag: 41*; M5 ag: 0

What do the screens show for `COc1ccccc1NC(=O)C(C)OC(=O)Cc1ccsc1` (stereo unspecified)?
CHRM5 PAM: 5; M4 ag: 0; CHRM4 PAM: 9; CHRM5 antagonist: 6; M4 antag: -8; M5 ag: 1

Results for COc1cc2nc(N3CCN(C(=O)C4COc5ccccc5O4)CC3)nc(N)c2cc1OC (stereo unspecified) ?
CHRM5 PAM: -7; M4 ag: 5; CHRM4 PAM: -11; CHRM5 antagonist: 3; M4 antag: 29*; M5 ag: 1

How did CCOc1ccc(NC(=O)c2cccc(-n3cnnn3)c2)cc1 do in these assays?
CHRM5 PAM: -2; M4 ag: 2; CHRM4 PAM: 21; CHRM5 antagonist: 3; M4 antag: 27*; M5 ag: 0

What do the screens show for `CCOc1ccc(/C=C/C(=O)c2c(O)c3ccccc3oc2=O)cc1`?
CHRM5 PAM: -1; M4 ag: 0; CHRM4 PAM: 2; CHRM5 antagonist: 2; M4 antag: 14; M5 ag: -2

Results for N#C/C(=N\Nc1ccccc1F)c1nc(-c2ccccc2)cs1 ?
CHRM5 PAM: 0; M4 ag: 0; CHRM4 PAM: -1; CHRM5 antagonist: 12; M4 antag: 1; M5 ag: -2

What do the screens show for `CC(C)(C)c1ccc(S(=O)(=O)N2CCNC(=O)C2)cc1`?
CHRM5 PAM: 1; M4 ag: 1; CHRM4 PAM: -1; CHRM5 antagonist: 7; M4 antag: 8; M5 ag: -3

How did CCCCCCCCN1C(=O)[C@H](CC(=O)NCCCC)C[C@@]2(C(=O)OC)CCCCC=C12 do in these assays?
CHRM5 PAM: -3; M4 ag: -1; CHRM4 PAM: -3; CHRM5 antagonist: -1; M4 antag: 9; M5 ag: -3

What do the screens show for `CCCNC(=O)c1cc(C2CCCN(C(=O)c3ccc(NC(C)=O)cc3)C2)on1` (stereo unspecified)?
CHRM5 PAM: -4; M4 ag: 1; CHRM4 PAM: 2; CHRM5 antagonist: -5; M4 antag: -11; M5 ag: 1

How did COc1cc(/C=C2\SC(=S)N(NS(=O)(=O)c3ccccc3)C2=O)ccc1O do in these assays?
CHRM5 PAM: -6; M4 ag: 10; CHRM4 PAM: -8; CHRM5 antagonist: 13; M4 antag: 3; M5 ag: 12

How did O=C(C1CCCCC1)N1CCN=C1SCc1cccc([N+](=O)[O-])c1 do in these assays?
CHRM5 PAM: -2; M4 ag: 0; CHRM4 PAM: -17; CHRM5 antagonist: 0; M4 antag: 32*; M5 ag: -9
